Assay [1] concerns Escherichia coli. Put plainly: Antimicrobial activity against AcrAB-deficient Escherichia coli AG100AX harboring pBAD plasmid after 18 to 24 hrs by two fold dilution method. The assay is classed as functional. In short, it runs like this:
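Twofold agar dilution on LB agar containing the antimicrobial, inoculum 10⁴ CFU/spot. Growth was scored after 18–24 h at 37°C, and each MIC determination was repeated at least four times.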

Assay [2] has as its system Escherichia coli. Put plainly: Antimicrobial activity against AcrAB-deficient Escherichia coli AG100AX harboring pBADomegaydhE plasmid containing Escherichia coli multidrug efflux pump YdhE after 18 to 24 hrs by two fold dilution method. In kind it is functional.
In assay [3] the test system is Escherichia coli. Put plainly: Antimicrobial activity against AcrAB-deficient Escherichia coli AG100AX harboring pBADomeganorM plasmid containing Neisseria gonorrhoeae multidrug efflux pump NorM after 18 to 24 hrs by two fold dilution method. In kind it is functional.
Assay [4] can be described thus: Binding affinity to Neisseria gonorrhoeae FA19 multidrug efflux protein NorM expressed in Escherichia coli AG100AX in presence of 0.02% DDM surfactant by fluorescence polarization assay. Background: In fluorescence polarisation assays a small probe gives low polarisation when free and higher when bound to something large.
Assay [5] relates to Neisseria gonorrhoeae. Description: Activity of Neisseria gonorrhoeae FA19 multidrug efflux protein NorM expressed in Escherichia coli AG100AX assessed as reduction in compound accumulation by fluorimetric assay. A digest of the protocol:
(§1)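 AG100AX cells carrying the pBAD-based plasmid were grown in LB with 0.01% L-arabinose at 37°C to OD600 1.0, washed, and resuspended to OD600 1.0 in 0.1 M Tris-HCl pH 7.0. Norfloxacin (100 μM final) or ethidium bromide (20 μg/ml final) was added and samples taken over time. CCCP (100 μM final) was added at 15 min. After a further 15 min, CCCP was removed and cells re-energized with 0.4% glucose. Maximum fluorescence was normalized to 100%.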

The target in assay [6] is T1, Multidrug resistance protein MdtK (Escherichia coli (strain K12)) (UniProt P37340).
T1 sequence (whole entry): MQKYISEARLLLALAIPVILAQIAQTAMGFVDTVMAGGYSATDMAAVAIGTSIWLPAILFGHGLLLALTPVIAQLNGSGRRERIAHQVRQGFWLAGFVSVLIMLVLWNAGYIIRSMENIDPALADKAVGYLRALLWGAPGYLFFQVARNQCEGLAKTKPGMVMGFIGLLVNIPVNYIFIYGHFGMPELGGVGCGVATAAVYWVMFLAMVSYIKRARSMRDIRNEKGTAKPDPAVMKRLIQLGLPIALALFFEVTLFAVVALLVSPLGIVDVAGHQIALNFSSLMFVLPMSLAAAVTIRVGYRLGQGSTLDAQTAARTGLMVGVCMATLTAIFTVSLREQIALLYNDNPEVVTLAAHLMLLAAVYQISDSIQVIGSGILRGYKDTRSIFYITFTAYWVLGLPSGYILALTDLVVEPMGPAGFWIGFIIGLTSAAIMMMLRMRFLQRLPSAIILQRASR
Description: Activity of Escherichia coli K-12 multidrug efflux protein YdhE expressed in Escherichia coli AG100AX assessed as reduction in compound accumulation by fluorimetric assay. A digest of the protocol: as §1

The target in assay [7] is T2, Multidrug resistance protein MdtK (Escherichia coli (strain K12), UniProt P37340).
T2 sequence (P37340 whole entry): T1 sequence (whole entry)
Put plainly: Binding affinity to Escherichia coli K-12 multidrug efflux protein YdhE […] in presence of 0.02% DDM surfactant by fluorescence polarization assay.

Assay [8] deals with Neisseria gonorrhoeae. Description: Inhibition of Neisseria gonorrhoeae FA19 multidrug efflux protein NorM expressed in Escherichia coli AG100AX assessed as increase in ethidium bromide accumulation at 100 uM after 15 mins by fluorimetric assay. A digest of the protocol: as §1
Assay [9] addresses T1, Multidrug resistance protein MdtK (Escherichia coli (strain K12)). Description: Inhibition of Escherichia coli K-12 multidrug efflux protein YdhE expressed in Escherichia coli AG100AX assessed as assessed as increase in ethidium bromide accumulation at 100 uM after 15 mins by fluorimetric assay. A digest of the protocol: as §1
The target is the same in assay [10]. Description: Inhibition of Escherichia coli K-12 multidrug efflux protein YdhE expressed in Escherichia coli AG100AX assessed as assessed as increase in Norfloxacin accumulation at 100 uM after 15 mins by fluorimetric assay. A digest of the protocol:
as §1

Assay [11] deals with Neisseria gonorrhoeae. Description: Inhibition of Neisseria gonorrhoeae FA19 multidrug efflux protein NorM expressed in Escherichia coli AG100AX assessed as increase in Norfloxacin accumulation at 100 uM after 15 mins by fluorimetric assay. A digest of the protocol: as §1
Assay [12] concerns Neisseria gonorrhoeae. Put plainly: Activity of Neisseria gonorrhoeae FA19 multidrug efflux protein NorM expressed in Escherichia coli AG100AX assessed as reduction in compound accumulation in presence of 100 mM NaCl by fluorimetric assay. A digest of the protocol:
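Arabinose-induced (0.01%) AG100AX cells at OD600 1.0 were held in 0.1 M Tris-HCl pH 7.0 with ethidium bromide (20 μg/ml final), then 100 mM NaCl, or KCl for comparison, was added. At each time point a 1-ml sample was centrifuged at 4°C and washed, and fluorescence read at ex 500/em 580 nm.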

Converted amounts (≈) assume the structure as drawn. The source made the active and inactive calls.

As usually defined, the MIC is the smallest concentration in the dilution series that meets the test's criterion for growth inhibition. For the molecule `CO[C@@H]1[C@@H](OC(N)=O)[C@@H](O)[C@H](Oc2ccc3c(O)c(NC(=O)c4ccc(O)c(CC=C(C)C)c4)c(=O)oc3c2C)OC1(C)C` [NOVOBIOCIN], the minimal inhibitory concentration (MIC) is 1.56 µg/mL (≈ 2.55 µM) in assay [1], 3.12 µg/mL (≈ 5.1 µM) in assay [2] and 3.12 µg/mL (≈ 5.1 µM) in [3].

One may read the Kd as the concentration at which binding is half-saturated. On to `O=C(O)c1cn(C2CC2)c2cc(N3CCNCC3)c(F)cc2c1=O` [CIPROFLOXACIN], for which the dissociation constant (Kd) is 121 µM in assay [4] and 90.9 µM in assay [7]. Also, the result in assay [5] and in assay [6] was Active.

In the case of `[Cl-].c1ccc([P+](c2ccccc2)(c2ccccc2)c2ccccc2)cc1` [TETRAPHENYLPHOSPHONIUM CHLORIDE], the MIC in assay [1] came to 12.5 µg/mL; in assay [2], 25 µg/mL; in [3], 25 µg/mL.

In the case of `COc1ccc2cc3[n+](cc2c1OC)CCc1cc2c(cc1-3)OCO2.[Cl-]` [BERBERINE CHLORIDE], the minimum inhibitory concentration (MIC) was 31.2 µg/mL in [1], 250 µg/mL in [2] and 250 µg/mL in assay [3].

Take `O=C(N[C@H](CO)[C@H](O)c1ccc([N+](=O)[O-])cc1)C(Cl)Cl` [CHLORAMPHENICOL]: the MIC in [1], in assay [2] and in assay [3] was 0.625 µg/mL (≈ 1.93 µM) in each case.

Consider `CCn1cc(C(=O)O)c(=O)c2cc(F)c(N3CCNCC3)nc21` [ENOXACIN], for which the MIC in [1] turned out to be 0.031 µg/mL (≈ 0.0968 µM); in assay [2], 0.063 µg/mL (≈ 0.197 µM); in assay [3] it was 0.063 µg/mL (≈ 0.197 µM).

On to GENTAMICIN, for which the MIC in assay [1], in assay [2] and in assay [3] was 2.5 µg/mL throughout.

With `Nc1ccc2cc3ccc(N)cc3nc2c1` [PROFLAVINE], the MIC worked out at 6.25 µg/mL (≈ 29.9 µM) in assay [1], 12.5 µg/mL (≈ 59.7 µM) in [2] and 12.5 µg/mL (≈ 59.7 µM) in assay [3].

As for `CCn1cc(C(=O)O)c(=O)c2ccc(C)nc21` [NALIDIXIC ACID], the minimum inhibitory concentration (MIC) in assay [1], in [2] and in assay [3] was 0.625 µg/mL (≈ 2.69 µM) each time.

Regarding `CN(C)c1ccc(O)c2c1C[C@H]1C[C@H]3[C@H](N(C)C)C(O)=C(C(N)=O)C(=O)[C@@]3(O)C(O)=C1C2=O` [MINOCYCLINE], the MIC in assay [1], in [2] and in assay [3] was 0.625 µg/mL (≈ 1.37 µM) each time.

As to `CCn1cc(C(=O)O)c(=O)c2cc(F)c(N3CCNC(C)C3)c(F)c21` (stereo not drawn) [LOMEFLOXACIN], the values for the MIC in [1], in assay [2] and in assay [3] were 0.016 µg/mL (≈ 0.0455 µM), 0.016 µg/mL (≈ 0.0455 µM) and 0.032 µg/mL (≈ 0.0911 µM), respectively.

On to `COc1cccc2c1C(=O)c1c(O)c3c(c(O)c1C2=O)C[C@@](O)(C(=O)CO)C[C@@H]3O[C@H]1C[C@H](N)[C@H](O)[C@H](C)O1` [DOXORUBICIN], for which the MIC in assay [1] worked out at 1.56 µg/mL (≈ 2.87 µM); in assay [2], 6.25 µg/mL (≈ 11.5 µM); in assay [3] it was 6.25 µg/mL (≈ 11.5 µM).

As to `CN[C@@H]1[C@H](O[C@H]2[C@H](O[C@H]3[C@H](O)[C@@H](O)[C@H](N=C(N)N)[C@@H](O)[C@@H]3N=C(N)N)O[C@@H](C)[C@]2(O)C=O)O[C@@H](CO)[C@H](O)[C@H]1O` [STREPTOMYCIN], the MIC in assay [1], in assay [2] and in assay [3] was greater than 50000 µg/mL throughout.

Turning to `CN(C)c1ccc(C(=C2C=CC(=[N+](C)C)C=C2)c2ccc(N(C)C)cc2)cc1.[Cl-]` [GENTIAN VIOLET], the MIC in assay [1] came out at 0.625 µg/mL; in assay [2] it was 2.5 µg/mL; in [3], 2.5 µg/mL.

In the case of `N#CC(C#N)=NNc1cccc(Cl)c1` [CARBONYL CYANIDE M-CHLOROPHENYLHYDRAZONE], the inhibition entry in assay [8], in assay [9], in assay [10] and in [11] was “Active” throughout. For the same molecule, the MIC in [1], in assay [2] and in [3] was 6.25 µg/mL (≈ 30.5 µM) in each case.

As for `C[n+]1ccc(-c2cc[n+](C)cc2)cc1.[Cl-].[Cl-]` [PARAQUAT DICHLORIDE], the minimal inhibitory concentration (MIC) in [1], in assay [2] and in assay [3] was 156 µg/mL in each case.

Take `CCn1cc(C(=O)O)c(=O)c2cc(F)c(N3CCNCC3)cc21` [NORFLOXACIN]: the outcome in [12] was Active. The minimal inhibitory concentration (MIC) was found to be 0.008 µg/mL (≈ 0.0251 µM) in assay [1], 0.016 µg/mL (≈ 0.0501 µM) in assay [2] and 0.032 µg/mL (≈ 0.1 µM) in assay [3]. Moreover, the figures for the Kd in assay [4] and in [7] were 126 µM and 98.4 µM, respectively.

Take `CN[C@H](CC(C)C)C(=O)N[C@H]1C(=O)N[C@@H](CC(N)=O)C(=O)N[C@H]2C(=O)N[C@H]3C(=O)N[C@H](C(=O)N[C@H](C(=O)O)c4cc(O)cc(O)c4-c4cc3ccc4O)[C@H](O)c3ccc(c(Cl)c3)Oc3cc2cc(c3O[C@@H]2O[C@H](CO)[C@@H](O)[C@H](O)[C@H]2O[C@H]2C[C@](C)(N)[C@H](O)[C@H](C)O2)Oc2ccc(cc2Cl)[C@H]1O` [VANCOMYCIN]: the minimal inhibitory concentration (MIC) in assay [1], in assay [2] and in assay [3] was 250 µg/mL (≈ 173 µM) throughout.

As for `CC[n+]1c(-c2ccccc2)c2cc(N)ccc2c2ccc(N)cc21.[Br-]` [HOMIDIUM BROMIDE], the outcome in assay [12], in assay [5] and in assay [6] was Active. Further, the MIC in [1] stood at 7.81 µg/mL; in [2] it was 15.6 µg/mL; in assay [3], 15.6 µg/mL. Moreover, the values for the Kd in [4] and in assay [7] were 12.3 µM and 9.8 µM, respectively.

`CN(C)[C@@H]1C(O)=C(C(N)=O)C(=O)[C@@]2(O)C(O)=C3C(=O)c4c(O)cccc4[C@@](C)(O)[C@H]3C[C@@H]12` [TETRACYCLINE]: the minimal inhibitory concentration (MIC) in assay [1], in assay [2] and in [3] was 1.25 µg/mL (≈ 2.81 µM) each time.

Values taken from ChEMBL document CHEMBL1671618, “Functional cloning and characterization of the multidrug efflux pumps NorM from Neisseria gonorrhoeae and YdhE from Escherichia coli” (Antimicrob Agents Chemother, 2008).
